For seven molecules, IC50 and inhibition results are on record in ChEMBL document CHEMBL2150975, “Discovery of a novel chemotype of tyrosine kinase inhibitors by fragment-based docking and molecular dynamics” (ACS Med Chem Lett, 2012).

Calls of active or inactive are those of the source. No cut-off for these calls is given here.

The target of experiment [1] is T1, Ephrin type-B receptor 4 (Homo sapiens, UniProt P54760).
T1 sequence (P54760 whole entry): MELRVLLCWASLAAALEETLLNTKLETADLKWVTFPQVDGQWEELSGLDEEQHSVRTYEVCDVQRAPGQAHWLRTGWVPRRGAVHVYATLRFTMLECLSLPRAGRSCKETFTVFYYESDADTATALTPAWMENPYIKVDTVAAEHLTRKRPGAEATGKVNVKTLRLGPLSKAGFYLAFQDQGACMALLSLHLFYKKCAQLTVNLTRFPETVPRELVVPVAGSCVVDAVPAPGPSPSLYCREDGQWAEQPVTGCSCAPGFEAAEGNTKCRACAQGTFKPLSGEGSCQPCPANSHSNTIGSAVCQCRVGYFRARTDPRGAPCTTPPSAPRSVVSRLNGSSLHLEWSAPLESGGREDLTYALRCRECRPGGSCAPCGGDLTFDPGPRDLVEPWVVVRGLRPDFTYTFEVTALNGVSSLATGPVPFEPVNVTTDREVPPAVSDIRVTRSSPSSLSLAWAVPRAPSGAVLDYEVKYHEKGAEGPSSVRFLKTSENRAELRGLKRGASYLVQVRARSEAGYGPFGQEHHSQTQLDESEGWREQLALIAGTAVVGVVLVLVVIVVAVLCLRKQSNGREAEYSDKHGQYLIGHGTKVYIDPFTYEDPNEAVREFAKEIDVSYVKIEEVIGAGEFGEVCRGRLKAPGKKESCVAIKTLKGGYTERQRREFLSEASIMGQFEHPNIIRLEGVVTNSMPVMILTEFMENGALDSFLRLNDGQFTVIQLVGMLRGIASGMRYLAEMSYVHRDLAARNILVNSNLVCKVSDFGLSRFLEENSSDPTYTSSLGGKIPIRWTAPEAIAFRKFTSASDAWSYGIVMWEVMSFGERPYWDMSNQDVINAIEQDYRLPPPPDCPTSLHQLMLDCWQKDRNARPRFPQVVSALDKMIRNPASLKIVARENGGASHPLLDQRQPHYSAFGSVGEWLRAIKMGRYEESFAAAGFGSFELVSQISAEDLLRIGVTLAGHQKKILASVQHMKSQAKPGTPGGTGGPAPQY
The experiment is described as follows: Inhibition of EphB4 in presence of 1 uM radiolabeled ATP. The gist of the method:
(§1)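 Radiometric enzymatic assay run by a contract lab (Reaction Biology) on the recombinant catalytic domain of each kinase, with radiolabeled ATP at 1 μM. IC50 taken from a 10-dose response.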

The target of experiment [2] is T2, Ephrin type-B receptor 4 (Homo sapiens) (UniProt P54760).
T2 sequence (whole entry): T1 sequence (P54760 whole entry)
The experiment is described as follows: Inhibition of EphB4 at 30 uM in presence of 30 uM ATP. The gist of the method:
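EphB4 kinase, FRET enzymatic assay run in house with a commercial EphB4 assay kit. ATP at 30 μM, compound at 30 μM. Read-out is percent inhibition at that single concentration.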

Experiment [3] concerns the target Tyrosine-protein kinase ABL1 (Homo sapiens, UniProt P00519). Briefly: Inhibition of recombinant Abl1 catalytic domain in presence of 1 uM radiolabeled ATP. The gist of the method: as §1
The target in experiment [4] is Proto-oncogene tyrosine-protein kinase Src (Homo sapiens, UniProt P12931). Briefly: Inhibition of recombinant Src catalytic domain in presence of 1 uM radiolabeled ATP. The gist of the method:
as §1

The target of experiment [5] is Insulin-like growth factor 1 receptor (Homo sapiens) (UniProt P08069). Briefly: Inhibition of recombinant IGF1R catalytic domain in presence of 1 uM radiolabeled ATP. The gist of the method:
as §1

Experiment [6] concerns the target T1, Ephrin type-B receptor 4. The experiment is described as follows: Inhibition of EphB4 by FRET assay in presence of 30 uM ATP. The gist of the method: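 In-house FRET enzymatic assay of EphB4 using a commercial EphB4 kit, ATP 30 μM. IC50 derived from concentration-response.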
The target of experiment [7] is Epidermal growth factor receptor (Homo sapiens, UniProt P00533). Briefly: Inhibition of recombinant EGFR catalytic domain in presence of 1 uM radiolabeled ATP. The gist of the method: as §1
Sequence of Epidermal growth factor receptor (P00533 whole entry, the tested form may be a part): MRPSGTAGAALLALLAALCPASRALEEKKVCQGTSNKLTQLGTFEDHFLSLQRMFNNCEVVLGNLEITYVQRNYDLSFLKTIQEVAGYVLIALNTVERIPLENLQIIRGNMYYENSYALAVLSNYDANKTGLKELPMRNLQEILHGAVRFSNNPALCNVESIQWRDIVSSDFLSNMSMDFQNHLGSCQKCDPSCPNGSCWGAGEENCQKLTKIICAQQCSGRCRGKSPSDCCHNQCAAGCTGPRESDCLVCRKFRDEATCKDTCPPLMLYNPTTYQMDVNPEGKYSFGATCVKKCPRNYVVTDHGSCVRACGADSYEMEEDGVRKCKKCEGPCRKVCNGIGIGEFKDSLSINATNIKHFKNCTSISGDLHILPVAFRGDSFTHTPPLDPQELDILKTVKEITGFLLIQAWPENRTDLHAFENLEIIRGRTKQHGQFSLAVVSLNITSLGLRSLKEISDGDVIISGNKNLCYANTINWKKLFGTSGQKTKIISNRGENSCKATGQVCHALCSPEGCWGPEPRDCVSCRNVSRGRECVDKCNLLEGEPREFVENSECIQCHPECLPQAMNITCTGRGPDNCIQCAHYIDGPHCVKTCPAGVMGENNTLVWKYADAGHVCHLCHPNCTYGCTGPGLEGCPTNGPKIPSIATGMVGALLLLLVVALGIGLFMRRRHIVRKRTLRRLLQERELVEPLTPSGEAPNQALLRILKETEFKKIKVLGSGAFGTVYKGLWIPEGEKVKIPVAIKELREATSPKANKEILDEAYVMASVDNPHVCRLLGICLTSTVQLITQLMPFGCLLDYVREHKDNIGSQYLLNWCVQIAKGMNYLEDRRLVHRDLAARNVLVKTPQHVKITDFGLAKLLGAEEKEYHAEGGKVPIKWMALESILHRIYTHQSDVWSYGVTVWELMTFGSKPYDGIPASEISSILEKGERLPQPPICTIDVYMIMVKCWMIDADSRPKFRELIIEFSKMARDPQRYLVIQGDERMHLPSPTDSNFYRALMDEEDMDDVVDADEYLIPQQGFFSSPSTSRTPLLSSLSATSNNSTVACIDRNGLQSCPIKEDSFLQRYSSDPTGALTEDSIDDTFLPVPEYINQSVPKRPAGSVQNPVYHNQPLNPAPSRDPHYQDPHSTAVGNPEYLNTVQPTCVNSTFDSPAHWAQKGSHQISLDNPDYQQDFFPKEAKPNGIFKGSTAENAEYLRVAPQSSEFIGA
Experiment [8] has as its target Tyrosine-protein kinase Lck (Homo sapiens, UniProt P06239). Briefly: Inhibition of recombinant Lck catalytic domain in presence of 1 uM radiolabeled ATP. The gist of the method: as §1
The target of experiment [9] is T1, Ephrin type-B receptor 4. Briefly: Inhibition of human full length EphB4 expressed in MEF cells assessed as inhibition of human ephrin B2/FC chimera-stimulated receptor autophosphorylation. The class given is cell-based. The gist of the method:
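Cellular EphB4 phosphorylation assay run by a contract lab (ProQinase) in murine embryonal fibroblasts (MEF) expressing exogenous full-length human EphB4. Cells were stimulated 2 h with human Ephrin-B2/Fc chimera to induce receptor tyrosine autophosphorylation. Read-out is inhibition of that autophosphorylation.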

Sequence of Insulin-like growth factor 1 receptor (Homo sapiens) (P08069 31-736 limits assumed): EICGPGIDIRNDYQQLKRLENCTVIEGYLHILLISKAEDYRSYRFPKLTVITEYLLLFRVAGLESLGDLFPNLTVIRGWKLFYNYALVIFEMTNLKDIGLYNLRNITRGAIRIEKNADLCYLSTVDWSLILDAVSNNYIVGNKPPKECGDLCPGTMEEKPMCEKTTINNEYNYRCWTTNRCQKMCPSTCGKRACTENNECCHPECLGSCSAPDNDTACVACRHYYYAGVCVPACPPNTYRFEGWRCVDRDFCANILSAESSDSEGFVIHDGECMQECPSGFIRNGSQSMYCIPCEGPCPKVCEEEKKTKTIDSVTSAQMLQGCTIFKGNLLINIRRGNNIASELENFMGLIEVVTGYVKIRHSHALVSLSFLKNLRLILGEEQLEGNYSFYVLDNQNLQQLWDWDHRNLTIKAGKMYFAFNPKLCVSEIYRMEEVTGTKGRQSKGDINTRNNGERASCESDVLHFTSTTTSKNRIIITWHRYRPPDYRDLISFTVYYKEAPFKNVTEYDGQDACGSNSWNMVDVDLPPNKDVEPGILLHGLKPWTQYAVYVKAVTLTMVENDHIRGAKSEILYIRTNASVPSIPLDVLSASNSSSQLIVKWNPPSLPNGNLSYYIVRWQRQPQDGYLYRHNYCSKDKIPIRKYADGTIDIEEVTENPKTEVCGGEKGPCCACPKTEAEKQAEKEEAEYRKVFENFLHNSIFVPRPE
Sequence of Insulin-like growth factor 1 receptor (Homo sapiens) (P08069 741-1367 limits assumed): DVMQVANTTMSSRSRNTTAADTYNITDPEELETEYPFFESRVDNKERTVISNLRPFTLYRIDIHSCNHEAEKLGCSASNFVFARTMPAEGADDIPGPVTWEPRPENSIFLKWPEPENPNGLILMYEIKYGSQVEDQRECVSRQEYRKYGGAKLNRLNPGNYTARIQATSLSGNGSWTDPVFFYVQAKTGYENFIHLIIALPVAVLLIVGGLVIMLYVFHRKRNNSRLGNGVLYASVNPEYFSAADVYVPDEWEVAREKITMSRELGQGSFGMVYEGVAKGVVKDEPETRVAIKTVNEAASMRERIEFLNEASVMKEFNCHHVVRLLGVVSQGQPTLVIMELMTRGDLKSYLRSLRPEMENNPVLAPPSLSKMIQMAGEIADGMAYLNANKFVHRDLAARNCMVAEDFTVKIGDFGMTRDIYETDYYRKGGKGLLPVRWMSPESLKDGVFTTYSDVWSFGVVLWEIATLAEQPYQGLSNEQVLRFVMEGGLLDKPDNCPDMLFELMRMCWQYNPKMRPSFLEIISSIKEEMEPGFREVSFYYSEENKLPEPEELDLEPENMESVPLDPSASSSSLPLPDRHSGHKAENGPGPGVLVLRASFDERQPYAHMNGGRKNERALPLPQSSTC
Sequence of Tyrosine-protein kinase Lck (P06239 whole entry, the tested form may be a part): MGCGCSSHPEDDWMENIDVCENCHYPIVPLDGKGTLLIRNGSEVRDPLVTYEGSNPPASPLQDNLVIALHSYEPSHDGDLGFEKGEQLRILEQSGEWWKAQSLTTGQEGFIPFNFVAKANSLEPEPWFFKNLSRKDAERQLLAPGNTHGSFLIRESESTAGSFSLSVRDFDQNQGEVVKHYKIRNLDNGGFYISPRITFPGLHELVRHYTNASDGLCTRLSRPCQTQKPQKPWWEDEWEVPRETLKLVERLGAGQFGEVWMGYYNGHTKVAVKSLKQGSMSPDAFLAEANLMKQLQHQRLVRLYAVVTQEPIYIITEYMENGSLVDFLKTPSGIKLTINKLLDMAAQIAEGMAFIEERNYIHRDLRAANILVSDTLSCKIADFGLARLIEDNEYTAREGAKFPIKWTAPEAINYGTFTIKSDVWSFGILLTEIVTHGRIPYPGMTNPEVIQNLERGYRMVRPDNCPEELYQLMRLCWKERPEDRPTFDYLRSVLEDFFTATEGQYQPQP
Sequence of Proto-oncogene tyrosine-protein kinase Src (P12931 2-536 limits assumed): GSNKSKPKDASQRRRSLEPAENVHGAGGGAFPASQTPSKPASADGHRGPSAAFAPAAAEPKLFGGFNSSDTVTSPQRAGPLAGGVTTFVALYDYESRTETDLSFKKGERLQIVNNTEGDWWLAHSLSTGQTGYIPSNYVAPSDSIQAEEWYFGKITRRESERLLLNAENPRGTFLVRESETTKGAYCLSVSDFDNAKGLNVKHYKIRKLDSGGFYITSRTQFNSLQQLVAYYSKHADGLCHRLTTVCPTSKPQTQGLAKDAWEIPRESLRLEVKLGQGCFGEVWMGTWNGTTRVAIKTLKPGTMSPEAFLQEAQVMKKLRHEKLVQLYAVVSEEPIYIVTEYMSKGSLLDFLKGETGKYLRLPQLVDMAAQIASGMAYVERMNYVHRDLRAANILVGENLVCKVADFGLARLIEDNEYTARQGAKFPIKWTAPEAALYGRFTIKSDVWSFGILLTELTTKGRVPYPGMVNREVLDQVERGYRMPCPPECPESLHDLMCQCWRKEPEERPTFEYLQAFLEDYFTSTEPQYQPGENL
Sequence of Tyrosine-protein kinase ABL1 (P00519 whole entry, the tested form may be a part): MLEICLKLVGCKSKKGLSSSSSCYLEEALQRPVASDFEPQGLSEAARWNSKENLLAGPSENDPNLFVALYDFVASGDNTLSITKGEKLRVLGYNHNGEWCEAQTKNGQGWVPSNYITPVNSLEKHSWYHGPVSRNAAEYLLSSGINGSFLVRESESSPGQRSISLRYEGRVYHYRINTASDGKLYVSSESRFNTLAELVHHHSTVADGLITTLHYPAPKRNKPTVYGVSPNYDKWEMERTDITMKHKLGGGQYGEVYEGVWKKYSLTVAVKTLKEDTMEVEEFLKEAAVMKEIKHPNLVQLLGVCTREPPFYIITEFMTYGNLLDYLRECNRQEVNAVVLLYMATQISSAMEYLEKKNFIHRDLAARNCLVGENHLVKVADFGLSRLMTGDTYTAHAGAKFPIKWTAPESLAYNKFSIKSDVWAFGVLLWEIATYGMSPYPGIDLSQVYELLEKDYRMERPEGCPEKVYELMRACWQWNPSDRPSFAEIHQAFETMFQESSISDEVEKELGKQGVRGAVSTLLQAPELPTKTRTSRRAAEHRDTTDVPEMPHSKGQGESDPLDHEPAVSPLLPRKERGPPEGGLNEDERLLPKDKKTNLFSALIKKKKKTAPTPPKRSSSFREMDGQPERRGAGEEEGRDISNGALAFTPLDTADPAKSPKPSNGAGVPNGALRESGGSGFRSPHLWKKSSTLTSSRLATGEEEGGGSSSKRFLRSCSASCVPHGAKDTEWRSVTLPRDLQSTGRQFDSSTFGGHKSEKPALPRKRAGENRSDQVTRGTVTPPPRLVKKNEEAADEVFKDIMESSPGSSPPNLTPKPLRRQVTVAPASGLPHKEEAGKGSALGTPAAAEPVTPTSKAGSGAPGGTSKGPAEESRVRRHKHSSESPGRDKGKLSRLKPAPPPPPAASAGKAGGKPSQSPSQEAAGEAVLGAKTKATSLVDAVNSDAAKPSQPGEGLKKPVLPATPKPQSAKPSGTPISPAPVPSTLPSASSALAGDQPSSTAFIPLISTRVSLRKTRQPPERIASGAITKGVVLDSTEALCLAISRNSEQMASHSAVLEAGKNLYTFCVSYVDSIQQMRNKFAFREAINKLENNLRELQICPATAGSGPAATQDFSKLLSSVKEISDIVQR

On to `Cc1ccccc1-n1c(=O)c2c(c3c(N)ncnc31)CCCC2`, for which, on Ephrin type-B receptor 4 [1], the 50% inhibitory concentration (IC50) was 8400 nM. In addition, the inhibition in [2] amounted to 48%.
For `COc1cccc(-n2c(=O)c3c(c4c(N)ncnc42)CC(C)(C)OC3)c1`, in that order: 14300 nM and 38%.
On to `Cc1ccc(O)cc1-n1c(=O)c2c(c3c(N)ncnc31)CCCC2`, for which the IC50 in experiment [3] was determined as 864 nM; in [4], 338 nM; on Ephrin type-B receptor 4 [6] it was 300 nM; at Ephrin type-B receptor 4 [1], 160 nM; in [7], 1620 nM; in experiment [8], 1380 nM. Also, at Ephrin type-B receptor 4 [9], the IC50 came to 930 nM. Further, the inhibition entry in experiment [5] was “inactive”.
In the case of `COc1ccccc1-n1c(=O)c2c(c3c(N)ncnc31)CCCC2`, the inhibition in experiment [2] stood at 5%.
For `COc1cccc(-n2c(=O)c3c(c4c(N)ncnc42)CCCC3)c1`, the IC50 at Ephrin type-B receptor 4 [6] worked out at 9400 nM; at Ephrin type-B receptor 4 [1] it was 5200 nM. In addition, the inhibition in [2] worked out at 75%.
As to `COc1ccc(-n2c(=O)c3c(c4c(N)ncnc42)CCCC3)cc1`, the inhibition in [2] turned out to be 37%.
On the same count and under the same terms, then `COc1ccccc1-n1c(=O)c2c(c3c(N)ncnc31)CC(C)(C)OC2`, with 0%.

For orientation: IC50 means the concentration that gives 50% inhibition. One may read the inhibition as the relative decrease from the control value, in per cent.
